{"source": "ChEMBL document CHEMBL1221337", "about": "“The unsaturated acyclic nucleoside analogues bearing a sterically constrained (Z)-4'-benzamido-2'-butenyl moiety: Synthesis, X-ray crystal structure study, cytostatic and antiviral activity evaluations” (Bioorg Med Chem, 2010)", "note": "The source made the active and inactive calls. No cut-off for these calls is given here.", "data": [{"test_system": "Coxsackievirus B4", "assay": "Antiviral activity against Coxsackievirus B4 infected in Vero cells assessed as inhibition of virus-induced cytopathicity", "type": "functional, organism-based", "conditions": "not given", "procedure,_shortened": "(§1)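 Confluent cell monolayers in 96-well plates were inoculated with 100 CCID50 of virus. After 1 h adsorption, residual virus was removed. Cultures were then incubated with test compound at varying concentrations (200, 40, 8... µM). Viral cytopathicity was scored once it reached completion in untreated infected controls. Host cells: HEL for HSV-1 KOS and HSV-2 G; Vero for the Vero lines; HeLa for the HeLa lines.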", "values": [{"smiles": "O=C(NC/C=C\\Cn1ccc(=O)[nH]c1=O)c1ccc(F)cc1", "inhibition": "inactive"}, {"smiles": "Nc1nc(=O)n(C/C=C\\CNC(=O)c2ccccc2)cc1F", "inhibition": "inactive"}]}, {"test_system": "MIA PaCa-2", "assay": "Cytotoxicity against human MIAPaCa2 cells after 72 hrs by MTT assay", "type": "functional, cell-based", "conditions": "MIA PaCa-2, 72 h", "procedure,_shortened": "(§2)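 Adherent cells were plated at 3000–6000 cells/well on day 0, according to doubling time. Compound was added as five 10-fold dilutions (1 × 10⁻⁸–1 × 10⁻⁴ M), with DMSO ≤0.1%, and incubated 72 h. Read-out was MTT absorbance converted to percentage growth versus untreated wells on the same plate. IC50 was obtained by linear regression between bracketing concentrations; the highest concentration was reported as \">\" if not reached. Quadruplicates, three experiments.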", "units": {"IC50": "µM"}, "values": [{"smiles": "O=C(NC/C=C\\Cn1ccc(=O)[nH]c1=O)c1ccc(F)cc1", "IC50": "> 100"}, {"smiles": "Nc1nc(=O)n(C/C=C\\CNC(=O)c2ccccc2)cc1F", "IC50": "> 100"}]}, {"test_system": "Vesicular stomatitis virus", "assay": "Antiviral activity against Vesicular stomatitis virus infected in HEL cells assessed as inhibition of virus-induced cytopathicity", "type": "functional, organism-based", "conditions": "not given", "values": [{"smiles": "O=C(NC/C=C\\Cn1ccc(=O)[nH]c1=O)c1ccc(F)cc1", "inhibition": "inactive"}, {"smiles": "Nc1nc(=O)n(C/C=C\\CNC(=O)c2ccccc2)cc1F", "inhibition": "inactive"}]}, {"test_system": "MDCK", "assay": "Cytotoxicity against MDCK cells assessed as cell viability after 3 days by coulter counting", "type": "cell-based, Canis lupus familiaris", "conditions": "dog, 72 h", "values": [{"smiles": "O=C(NC/C=C\\Cn1ccc(=O)[nH]c1=O)c1ccc(F)cc1", "Activity": "Non-toxic"}, {"smiles": "Nc1nc(=O)n(C/C=C\\CNC(=O)c2ccccc2)cc1F", "Activity": "Non-toxic"}]}, {"test_system": "Human alphaherpesvirus 1", "assay": "Antiviral activity against HSV1 KOS infected in HEL cells assessed as inhibition of virus-induced cytopathicity", "type": "functional, organism-based", "conditions": "not given", "procedure,_shortened": "as §1", "values": [{"smiles": "O=C(NC/C=C\\Cn1ccc(=O)[nH]c1=O)c1ccc(F)cc1", "inhibition": "inactive"}, {"smiles": "Nc1nc(=O)n(C/C=C\\CNC(=O)c2ccccc2)cc1F", "inhibition": "inactive"}]}, {"test_system": "Human alphaherpesvirus 2", "assay": "Antiviral activity against HSV2 G infected in HEL cells assessed as inhibition of virus-induced cytopathicity", "type": "functional, organism-based", "conditions": "strain G", "procedure,_shortened": "as §1", "values": [{"smiles": "O=C(NC/C=C\\Cn1ccc(=O)[nH]c1=O)c1ccc(F)cc1", "inhibition": "inactive"}, {"smiles": "Nc1nc(=O)n(C/C=C\\CNC(=O)c2ccccc2)cc1F", "inhibition": "inactive"}]}, {"test_system": "HEL", "assay": "Cytotoxicity against HEL cells assessed as cell viability after 3 days by coulter counting", "type": "cell-based", "conditions": "human, 72 h", "procedure,_shortened": "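HEL cells were seeded at 5 × 10³ cells/well and allowed to proliferate 24 h. Medium with test compound at different concentrations was then added, and cells were incubated 3 days at 37 °C. Cell number was counted by Coulter counter. CC50 (50% reduction in cell number versus untreated controls) was read from plots of cell number (% of control) against concentration.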", "values": [{"smiles": "O=C(NC/C=C\\Cn1ccc(=O)[nH]c1=O)c1ccc(F)cc1", "Activity": "Non-toxic"}, {"smiles": "Nc1nc(=O)n(C/C=C\\CNC(=O)c2ccccc2)cc1F", "Activity": "Non-toxic"}]}, {"test_system": "not listed separately", "assay": "Cytotoxicity against human WI38 cells after 72 hrs by MTT assay", "type": "cell-based", "conditions": "WI-38, 72 h", "procedure,_shortened": "as §2", "units": {"IC50": "µM"}, "values": [{"smiles": "O=C(NC/C=C\\Cn1ccc(=O)[nH]c1=O)c1ccc(F)cc1", "IC50": "> 100"}, {"smiles": "Nc1nc(=O)n(C/C=C\\CNC(=O)c2ccccc2)cc1F", "IC50": 50.2}]}, {"test_system": "Vero", "assay": "Cytotoxicity against african green monkey Vero cells assessed as cell viability after 3 days by coulter counting", "type": "cell-based", "conditions": "chlorocebus sabaeus, 72 h", "values": [{"smiles": "O=C(NC/C=C\\Cn1ccc(=O)[nH]c1=O)c1ccc(F)cc1", "Activity": "Non-toxic"}, {"smiles": "Nc1nc(=O)n(C/C=C\\CNC(=O)c2ccccc2)cc1F", "Activity": "Non-toxic"}]}, {"test_system": "Sindbis virus", "assay": "Antiviral activity against Sindbis virus infected in Vero cells assessed as inhibition of virus-induced cytopathicity", "type": "functional, organism-based", "conditions": "not given", "procedure,_shortened": "as §1", "values": [{"smiles": "O=C(NC/C=C\\Cn1ccc(=O)[nH]c1=O)c1ccc(F)cc1", "inhibition": "inactive"}, {"smiles": "Nc1nc(=O)n(C/C=C\\CNC(=O)c2ccccc2)cc1F", "inhibition": "inactive"}]}, {"test_system": "Mammalian orthoreovirus 1", "assay": "Antiviral activity against Reovirus 1 infected in Vero cells assessed as inhibition of virus-induced cytopathicity", "type": "functional, organism-based", "conditions": "not given", "procedure,_shortened": "as §1", "values": [{"smiles": "O=C(NC/C=C\\Cn1ccc(=O)[nH]c1=O)c1ccc(F)cc1", "inhibition": "inactive"}, {"smiles": "Nc1nc(=O)n(C/C=C\\CNC(=O)c2ccccc2)cc1F", "inhibition": "inactive"}]}, {"test_system": "Respiratory syncytial virus", "assay": "Antiviral activity against Respiratory syncytial virus infected in human HeLa cells assessed as inhibition of virus-induced cytopathicity", "type": "functional, organism-based", "conditions": "not given", "procedure,_shortened": "as §1", "values": [{"smiles": "O=C(NC/C=C\\Cn1ccc(=O)[nH]c1=O)c1ccc(F)cc1", "inhibition": "inactive"}, {"smiles": "Nc1nc(=O)n(C/C=C\\CNC(=O)c2ccccc2)cc1F", "inhibition": "inactive"}]}, {"test_system": "SK-BR-3", "assay": "Cytotoxicity against human SK-BR-3 cells after 72 hrs by MTT assay", "type": "functional, cell-based", "conditions": "SK-BR-3, 72 h", "procedure,_shortened": "as §2", "units": {"IC50": "µM"}, "values": [{"smiles": "O=C(NC/C=C\\Cn1ccc(=O)[nH]c1=O)c1ccc(F)cc1", "IC50": "> 100"}, {"smiles": "Nc1nc(=O)n(C/C=C\\CNC(=O)c2ccccc2)cc1F", "IC50": "> 100"}]}, {"test_system": "HeLa", "assay": "Cytotoxicity against human HeLa cells assessed as cell viability after 3 days by coulter counting", "type": "cell-based", "conditions": "72 h", "values": [{"smiles": "O=C(NC/C=C\\Cn1ccc(=O)[nH]c1=O)c1ccc(F)cc1", "Activity": "Non-toxic"}, {"smiles": "Nc1nc(=O)n(C/C=C\\CNC(=O)c2ccccc2)cc1F", "Activity": "Non-toxic"}]}, {"test_system": "Human respirovirus 3", "assay": "Antiviral activity against Parainfluenza 3 infected in Vero cells assessed as inhibition of virus-induced cytopathicity", "type": "functional, organism-based", "conditions": "not given", "procedure,_shortened": "as §1", "values": [{"smiles": "O=C(NC/C=C\\Cn1ccc(=O)[nH]c1=O)c1ccc(F)cc1", "inhibition": "inactive"}, {"smiles": "Nc1nc(=O)n(C/C=C\\CNC(=O)c2ccccc2)cc1F", "inhibition": "inactive"}]}, {"test_system": "HeLa", "assay": "Cytotoxicity against human HeLa cells after 72 hrs by MTT assay", "type": "functional, cell-based", "conditions": "not given", "procedure,_shortened": "as §2", "units": {"IC50": "µM"}, "values": [{"smiles": "O=C(NC/C=C\\Cn1ccc(=O)[nH]c1=O)c1ccc(F)cc1", "IC50": "> 100"}, {"smiles": "Nc1nc(=O)n(C/C=C\\CNC(=O)c2ccccc2)cc1F", "IC50": 71.9}]}, {"test_system": "Coxsackievirus B4", "assay": "Antiviral activity against Coxsackievirus B4 infected in human HeLa cells assessed as inhibition of virus-induced cytopathicity", "type": "functional, organism-based", "conditions": "not given", "procedure,_shortened": "as §1", "values": [{"smiles": "O=C(NC/C=C\\Cn1ccc(=O)[nH]c1=O)c1ccc(F)cc1", "inhibition": "inactive"}, {"smiles": "Nc1nc(=O)n(C/C=C\\CNC(=O)c2ccccc2)cc1F", "inhibition": "inactive"}]}, {"test_system": "Vesicular stomatitis virus", "assay": "Antiviral activity against Vesicular stomatitis virus infected in human HeLa cells assessed as inhibition of virus-induced cytopathicity", "type": "functional, organism-based", "conditions": "not given", "procedure,_shortened": "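Confluent HeLa cultures were infected with 100 CCID50 of virus. Unadsorbed virus was removed after 1 h, and compound was added at serial concentrations (200, 40, 8…). Viral cytopathic effect was read when untreated virus-infected control wells reached full cytopathicity.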", "values": [{"smiles": "O=C(NC/C=C\\Cn1ccc(=O)[nH]c1=O)c1ccc(F)cc1", "inhibition": "inactive"}, {"smiles": "Nc1nc(=O)n(C/C=C\\CNC(=O)c2ccccc2)cc1F", "inhibition": "inactive"}]}, {"test_system": "Influenza A virus", "assay": "Antiviral activity against influenza A virus H1N1; H3N2 infected in MDCK cells assessed as inhibition of virus-induced cytopathicity", "type": "functional, organism-based", "conditions": "not given", "procedure,_shortened": "(§3)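 MDCK cells, nearly confluent in microtiter plates, were infected with 100 CCID50 per well. After 1 h adsorption, the inoculum was washed off. Cells were incubated with graded compound concentrations (200, 40, 8…). Cytopathicity was recorded at completion in untreated infected controls.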", "values": [{"smiles": "O=C(NC/C=C\\Cn1ccc(=O)[nH]c1=O)c1ccc(F)cc1", "inhibition": "inactive"}, {"smiles": "Nc1nc(=O)n(C/C=C\\CNC(=O)c2ccccc2)cc1F", "inhibition": "inactive"}]}, {"test_system": "Vaccinia virus", "assay": "Antiviral activity against Vaccinia virus infected in HEL cells assessed as inhibition of virus-induced cytopathicity", "type": "functional, organism-based", "conditions": "Orthopoxvirus vaccinia", "values": [{"smiles": "O=C(NC/C=C\\Cn1ccc(=O)[nH]c1=O)c1ccc(F)cc1", "inhibition": "inactive"}, {"smiles": "Nc1nc(=O)n(C/C=C\\CNC(=O)c2ccccc2)cc1F", "inhibition": "inactive"}]}, {"test_system": "Punta Toro virus", "assay": "Antiviral activity against Punta Toro virus infected in Vero cells assessed as inhibition of virus-induced cytopathicity", "type": "functional, organism-based", "conditions": "not given", "procedure,_shortened": "as §1", "values": [{"smiles": "O=C(NC/C=C\\Cn1ccc(=O)[nH]c1=O)c1ccc(F)cc1", "inhibition": "inactive"}, {"smiles": "Nc1nc(=O)n(C/C=C\\CNC(=O)c2ccccc2)cc1F", "inhibition": "inactive"}]}, {"test_system": "SW-620", "assay": "Cytotoxicity against human SW620 cells after 72 hrs by MTT assay", "type": "functional, cell-based", "conditions": "SW-620, 72 h", "procedure,_shortened": "as §2", "units": {"IC50": "µM"}, "values": [{"smiles": "O=C(NC/C=C\\Cn1ccc(=O)[nH]c1=O)c1ccc(F)cc1", "IC50": "> 100"}, {"smiles": "Nc1nc(=O)n(C/C=C\\CNC(=O)c2ccccc2)cc1F", "IC50": "> 100"}]}, {"test_system": "Influenza B virus", "assay": "Antiviral activity against influenza B virus infected in MDCK cells assessed as inhibition of virus-induced cytopathicity", "type": "functional, organism-based", "conditions": "not given", "procedure,_shortened": "as §3", "values": [{"smiles": "O=C(NC/C=C\\Cn1ccc(=O)[nH]c1=O)c1ccc(F)cc1", "inhibition": "inactive"}, {"smiles": "Nc1nc(=O)n(C/C=C\\CNC(=O)c2ccccc2)cc1F", "inhibition": "inactive"}]}, {"test_system": "HEp-2", "assay": "Cytotoxicity against human Hep2 cells after 72 hrs by MTT assay", "type": "functional, cell-based", "conditions": "HEp-2, 72 h", "procedure,_shortened": "as §2", "units": {"IC50": "µM"}, "values": [{"smiles": "O=C(NC/C=C\\Cn1ccc(=O)[nH]c1=O)c1ccc(F)cc1", "IC50": "> 100"}, {"smiles": "Nc1nc(=O)n(C/C=C\\CNC(=O)c2ccccc2)cc1F", "IC50": "> 100"}]}, {"test_system": "MCF7", "assay": "Cytotoxicity against human MCF7 cells after 72 hrs by MTT assay", "type": "functional, cell-based", "conditions": "MCF7, 72 h", "procedure,_shortened": "as §2", "units": {"IC50": "µM"}, "values": [{"smiles": "O=C(NC/C=C\\Cn1ccc(=O)[nH]c1=O)c1ccc(F)cc1", "IC50": 2.7}, {"smiles": "Nc1nc(=O)n(C/C=C\\CNC(=O)c2ccccc2)cc1F", "IC50": 34.4}]}]}
